The list is not random: actives were taken first. Their share in the collection is about 3.5%.
FN deposit inh – fibronectin deposition inhibition | AID 743247 | AH1F fibroblasts, Alexa488-fibronectin deposition fluorescence, overnight | inhibition, % at 12.6 µM | hit rate 0.086% among 350,000;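 active means mean inhibition across replicates of 30% or more, regardless of how many single replicates reach that level; inconclusive means mean under 30% yet at least half of replicates reach 30%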;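 further: positive control wells lacked labelled fibronectin entirely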
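Material – AH1F fibroblast monolayer, labelled fibronectin deposition · Reagent – labelled fibronectin 24 nM · Timing – 1 h adhesion, overnight exposure · Measured by – fluorescence at 485 nm excitation, 525 nm emission · Read-out – inhibition of fibronectin deposition signal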
HIV Env fusion – inhibitors of HIV Env-mediated cell fusion. HeLa-JRFL Env/CEM21 cell fusion, luciferase. AID 651610. hit rate 1.1% among 360,000. inhibition, % at 12.3 µM;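 active means mean replicate inhibition score of at least 50 and every replicate individually at or above 50; inconclusive means only one of the two criteria met; inactive means mean below 50 and not all replicates reaching 50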;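 further: 0% = plate neutral controls and 100% = maraviroc near 300 nM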
DENV2 CPE rescue – protects cells from dengue virus 2 cytopathic effect | DENV2-infected cells, cytopathic effect rescue, plate reader | CPE inhibition, % at 9.99 µM | hit rate 1.7% among 350,000; in the data active means CPE inhibition above about 20%, passing the limit was not always enough; inconclusive means no clear call, values can overlap the other calls; tested in BHK-21 cells;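 further: 0% = median of neutral control wells and 100% = median of positive control wells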
PGC1a acetyl inh – PGC1a acetylation modulation, inhibitor mode. U2OS PGC1a acetylation, AlphaScreen anti-acetyl-lysine; with virally co-expressed GCN5 acetyltransferase. inhibition, % at 15.6 µM. hit rate 0.17% among 350,000. AID 651687;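 active means every replicate shows inhibition of at least 40%; inconclusive means mean inhibition at least 40% but some replicate below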;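 further: 0% = neutral control wells and 100% = positive control wells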
rRNA inh HTS – inhibits bacterial ribosomal RNA function over humanized ribosomes; hit rate 1.6% among 350,000; E. coli WT GFP vs humanized-ribosome RFP mutants, fluorescence, 24 h; stronger effect = lower value; DMSO median 0, no signal -100; GFP signal change (wild-type ribosome), % (no concentration beside the values);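 active means significant combined selectivity score with lowered wild-type GFP, culture density cut under 30%, mutant RFP and density less affected; inactive means any of these conditions unmet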
PglD inh – blocks C. jejuni PglD acetyltransferase activity; hit rate 0.098% among 360,000; purified PglD enzyme, DTNB colorimetric CoA detection; inhibition, % at 12.5 µM; in the data active means inhibition above about 16%, passing the limit was not always enough; inconclusive means no clear call, values can overlap the other calls
* marks the source's active call; other numbers are inactive results; ? = inconclusive; . = no result given; [ ] = remark or other dose.

SMILES	FN deposit inh	HIV Env fusion	DENV2 CPE rescue	PGC1a acetyl inh	rRNA inh HTS	PglD inh
O=C(c1cccnc1)N1C[C@H]2[C@@H](c3ccccc31)[C@@H](CO)N2Cc1ccc2c(c1)OCO2	.	.	26*	-6	3	-3
Cc1ccc(S(=O)(=O)Nc2ccc3c(c2)C(=O)N([C@H](C)CO)C[C@H](C)[C@@H](CN(C)C(=O)c2ccncc2)OCCCC[C@@H](C)O3)cc1	-3	-12[16.7 µM]	-8	-6	4	-2
CO[C@H](CN(C)C(=O)c1cc(Cl)cc(Cl)c1)[C@@H](C)CN(C(=O)Nc1ccc(F)cc1)[C@@H](C)CO	12	.	-5	0	-6	2
O=C(CN1CCC(n2nnc3cc(F)ccc32)CC1)N1CCc2ccccc2C1	.	.	8	-20	-23*	1
CCC(=O)N(CC(C)C)C[C@@H]1[C@@H](c2ccccc2)[C@@H](CO)N1S(C)(=O)=O	-10	.	29*	.	1	.
C[C@@H]1CN([C@@H](C)CO)C(=O)Cc2cc(NC(=O)Cn3cnnn3)ccc2O[C@H]1CN(C)C(=O)Nc1ccc(F)cc1	.	-7[16.7 µM]	.	-31	7	.
CCN1C(=O)N[C@@H](CCc2ccccc2)[C@H](C(=O)OC)[C@H]1C	6	20	-1	.	-1	-6
O=C1c2ccccc2COc2ccc(O)cc21	4	-179	.	-3	.	2
COc1ccc(Nc2c(CCc3ccccc3)nc3nc(C)cc(C)n23)cc1	11	85*	2	.	-4	.
Cc1csc(=O)n1CCC(=O)OCC(=O)Nc1cc([N+](=O)[O-])ccc1Cl	0	2	37*	-9	-11	0
CCCC#Cc1cnc2c(c1)C(=O)N([C@H](C)CO)C[C@H](C)[C@@H](CN(C)Cc1ccc3c(c1)OCO3)O2	.	3[16.7 µM]	14	-6	0	4
C[C@H]1CCC[C@]2(O[C@H](CCO)C[C@H](O)[C@H]2O)O1	1	18	6	5	7	-1
C[C@H]1CCCCO[C@@H](CN(C)Cc2ccccc2)[C@@H](C)CN([C@@H](C)CO)C(=O)c2cc(NC(=O)Nc3cccc4ccccc34)ccc2O1	5	110*[16.7 µM]	-26	-15	1	0
COc1ccc(C(C(=O)NC2CCCCC2)N(Cc2cccs2)C(=O)Cc2c[nH]c3ccccc23)cc1 (stereo not given)	-4	?	.	-12	.	-4
C[C@H](CO)N1C[C@H](C)[C@H](CN(C)S(C)(=O)=O)Oc2cc(C#Cc3ccccc3)ccc2S1(=O)=O	.	-3[16.7 µM]	28*	6	4	0
C[C@@H]1CN([C@@H](C)CO)C(=O)Cc2cc(NC(=O)Nc3ccc(C(F)(F)F)cc3)ccc2O[C@H]1CN(C)CC1CCCCC1	.	8[16.7 µM]	-11	-18	-9	0
CN1C(=O)c2cc(NC(=O)Nc3ccccc3Cl)ccc2OC[C@H]2O[C@@H](CC(=O)O)CC[C@@H]21	-8	-5[16.7 µM]	-4	0	0	-2
CN(C)CC(=O)N[C@@H]1CC[C@@H](CCNC(=O)C2CCC2)O[C@H]1CO	.	17[16.7 µM]	?	2	4	17
CCOc1ccc2ccccc2c1/C=N/n1cncn1	13	-101	.	-8	.	-4
CC(C)NC(=O)Nc1ccc2c(c1)CC(=O)N([C@H](C)CO)C[C@H](C)[C@H](CN(C)S(=O)(=O)c1cn(C)cn1)O2	.	-23[16.7 µM]	-1	0	-2	-2
C[C@@H]1CN([C@H](C)CO)C(=O)c2cccc(NS(=O)(=O)c3ccccc3)c2O[C@@H]1CN(C)C(=O)Nc1ccc(F)cc1	.	.	34*	3	3	-3
C[C@@H]1CCCCO[C@@H](CN(C)C(=O)Nc2ccc(C(F)(F)F)cc2)[C@@H](C)CN([C@H](C)CO)C(=O)c2cc(NC(=O)C3CCCCC3)ccc2O1	.	-9[16.7 µM]	27*	15	3	1
CS(=O)(=O)N1[C@H](C#N)[C@@H](c2ccc(C#CC3CCCCC3)cc2)[C@@H]1CO	5	-16[16.7 µM]	-10	-2	3	4
CC(=O)NC(=S)NNC(=O)CCc1ccccc1	-8	-4	-4	.	-24*	.
COC(=O)C1=C(C)NC(C)=C(C(=O)OC)C1C(=O)OCC(=O)N1c2ccccc2CC1C (stereo not given)	-2	-26	-4	0	-12*	-2
SMILES	FN deposit inh	HIV Env fusion	DENV2 CPE rescue	PGC1a acetyl inh	rRNA inh HTS	PglD inh
O=C(COc1cc2oc(=O)c3c(c2cc1Cl)CCCC3)NCC1CCC(C(=O)O)CC1 (stereo not given)	-3	-4	0	-18	-23*	6
COc1ccc(CC(=O)Nc2ncc([N+](=O)[O-])s2)cc1OC	-2	14	6	-5	-50*	-4
Cc1cccc(C)c1NC(=O)CN1CCN(C(=O)c2cc(C3CC3)nn2-c2ccccc2)CC1	-10	13	81*	-15	-1	1
O=C(C1CCCCC1)N1CC(=O)N2[C@H](CO)[C@@H](c3ccc(Br)cc3)[C@@H]2C1	-1	.	6	10	-1	.
O=C(N[C@@H]1CC[C@H](CCNS(=O)(=O)Cc2ccccc2)O[C@@H]1CO)c1ccc2c(c1)OCO2	5	-8[16.7 µM]	22*	-14	2	1
C=C1SC(Nc2c(C)cccc2C)=NC12CCCCC2	-3	11	0	-1	-22*	0
O=C(NCCCN1CCN(c2cccc(Cl)c2)CC1)c1cccc(N2CCCC2=O)c1	.	.	.	-6	.	.
COc1ccc(NC(=O)c2ccc3[nH]c(C)c(C)c3c2)c(OC)c1	6	-17	-1	-10	-15*	-5
O=Nc1ccc(Cl)cn1	14	11	31*	.	6	.
C/C=C/c1ccc([C@@H]2[C@H](C#N)N(C(=O)NC3CCCCC3)[C@H]2CO)cc1	3	2[16.7 µM]	77*	-16	5	4
C=CCOc1ccccc1OCC(O)CNC(C)C (stereo not given)	-1	-10	40*	-7	.	-8
CC[N+](CC)(CC#Cc1ccccc1)CC(=O)c1ccc(Cl)cc1	-10	11	5	.	-23*	.
N#C[C@H]1[C@@H](c2ccc(C#Cc3ccccc3F)cc2)[C@H](CO)N1C(=O)c1cccnc1	11	.	-3	-28	-56	1
Cc1cc(C(=O)Nc2cccc3c2O[C@H](CN(C)Cc2ccc(C(=O)O)cc2)[C@H](C)CN([C@H](C)CO)C3=O)n(C)n1	.	.	46*	7	4	2
COc1ccccc1CNC(=O)C[C@H]1CC[C@H]2[C@@H](COC[C@@H](O)CN2Cc2cccc(-c3ccncc3)c2)O1	4	4[16.7 µM]	-2	-7	-5	3
Cc1ccccc1S(=O)(=O)NCC[C@@H]1CC[C@@H](NC(=O)C2CCCCC2)[C@@H](CO)O1	3	-5[16.7 µM]	27*	1	-4	1
C[C@H](CO)N1C[C@H](C)[C@H](CN(C)Cc2ccc(C(=O)O)cc2)Oc2c(NC(=O)c3ccc(-c4nccs4)cc3)cccc2C1=O	.	1[16.7 µM]	-8	9	2	-2
C=CCn1c(-c2csc(-c3ccccc3)n2)n[nH]c1=S	.	.	.	7	.	5
C[C@@H]1CN([C@@H](C)CO)S(=O)(=O)c2ccc(C#CC3(O)CCCC3)cc2O[C@@H]1CN(C)C(=O)Cc1ccccc1	.	-95[16.7 µM]	-10	-11	-3	-1
Cn1nc(C(=O)N2CCCCC2)c2c1-c1ccccc1S(=O)(=O)C2	-6	-11	-4	48*	-3	0

High-throughput results as filed in PubChem BioAssay.
